Measured values published in ChEMBL document CHEMBL1127562, “N-substituted spirosuccinimide, spiropyridazine, spiroazetidine, and acetic acid aldose reductase inhibitors derived from isoquinoline-1,3-diones. 2” (J Med Chem, 1994).
Each block holds one compound with its values, some of them ahead of it. Calls of active or inactive are those of the source. The calls are words filed in the database; no cut-off is given here.

Columns and labels:
[1] = target: Aldo-keto reductase family 1 member B1 (Bos taurus) (UniProt P16116); test: Inhibition of aldose reductase activity in partially purified bovine lens preparation at 10e-5 M
Method in brief: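 Partially purified bovine lens aldose reductase. Reduction of DL-glyceraldehyde substrate followed spectrophotometrically. Activity expressed as average inhibition at the tested concentrations, 1×10^-5, 1×10^-6, 1×10^-7 and 4×10^-6 M as printed; IC50 in M where given.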

Rattus norvegicus [2] = test: Tested for in vivo inhibition of galactitol accumulation in the sciatic nerve of galactose-fed rats at the dose of 1.0 (mg/kg/day); NS=Not significant; type: functional, organism-based
Method in brief: (§1)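 Rats were given a 20% galactose diet for 4 days, with the test compound administered in the diet. Sciatic nerve galactitol accumulation was measured, and activity is given as % inhibition at the stated daily dose (mg/kg/day). Values are mean ± SEM, n = 6 animals; p < 0.01 unless indicated. NS means no significant inhibition of polyol accumulation.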

Rattus norvegicus [3] = test: Tested for in vivo inhibition of galactitol accumulation in the lens of galactose-fed rats at the dose of 47.7 (mg/kg/day); NS=Not significant; type: functional, organism-based; settings: Lens of camera-type eye
Rattus norvegicus [4] = test: Tested for in vivo inhibition of galactitol accumulation in the sciatic nerve of galactose-fed rats at the dose of 47.7 (mg/kg/day); NS=Not significant; type: functional, organism-based; method in brief: as §1
Rattus norvegicus [5] = test: Tested for in vivo inhibition of galactitol accumulation in the lens of galactose-fed rats at the dose of 25.2 (mg/kg/day); NS=Not significant; type: functional, organism-based; settings: Lens of camera-type eye
Rattus norvegicus [6] = test: Tested for in vivo inhibition of galactitol accumulation in the sciatic nerve of galactose-fed rats at the dose of 25.2 (mg/kg/day); NS=Not significant; type: functional, organism-based; method in brief: as §1
Rattus norvegicus [7] = test: Tested for in vivo inhibition of galactitol accumulation in the lens of galactose-fed rats at the dose of 69.2 (mg/kg/day); NS=Not significant; type: functional, organism-based; settings: Lens of camera-type eye
Method in brief: (§2)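 Galactosemic rats were fed 20% galactose for 4 days, with the compound mixed into the diet. […] galactitol accumulation was measured, and activity is given as % inhibition at the stated daily dose (mg/kg/day). Values are mean ± SEM of six animals; p < 0.01 unless indicated. NS means no significant inhibition of polyol accumulation.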

Rattus norvegicus [8] = test: Tested for in vivo inhibition of galactitol accumulation in the sciatic nerve of galactose-fed rats at the dose of 69.2 (mg/kg/day); NS=Not significant; type: functional, organism-based
Method in brief: (§3)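 Rats fed a 20% galactose diet for 4 days, with test compound given in the diet at the stated daily dose (mg/kg/day). Read-out is inhibition of galactitol (polyol) accumulation in sciatic nerve. Values are % inhibition, mean ± SEM of six animals; p < 0.01 unless marked (some p < 0.05). NS = no significant inhibition of polyol accumulation. Tolrestat was the reference standard.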

Rattus norvegicus [9] = test: Tested for in vivo inhibition of galactitol accumulation in the sciatic nerve of galactose-fed rats at the dose of 50 (mg/kg/day); type: functional; method in brief: as §3
Rattus norvegicus [10] = test: Tested for in vivo inhibition of galactitol accumulation in the lens of galactose-fed rats at the dose of 50 (mg/kg/day); type: functional, Lens of camera-type eye
Rattus norvegicus [11] = test: Tested for in vivo inhibition of galactitol accumulation in the lens of galactose-fed rats at the dose of 26.1 (mg/kg/day); NS=Not significant; type: functional, organism-based; settings: Lens of camera-type eye
Rattus norvegicus [12] = test: Tested for in vivo inhibition of galactitol accumulation in the sciatic nerve of galactose-fed rats at the dose of 26.1 (mg/kg/day); NS=Not significant; type: functional, organism-based; method in brief: as §1
[13] = target: Aldo-keto reductase family 1 member B1 (Bos taurus) (UniProt P16116); test: Inhibition of aldose reductase activity in partially purified bovine lens preparation at 4*10 e-8 M
Rattus norvegicus [14] = test: Tested for in vivo inhibition of galactitol accumulation in the sciatic nerve of galactose-fed rats. at the dose of 1.0 (mg/kg/day); NS=Not significant; type: functional, organism-based; method in brief: as §3
Rattus norvegicus [15] = test: Tested for in vivo inhibition of galactitol accumulation in the sciatic nerve of galactose-fed rats at the dose of 55 (mg/kg/day); NS=Not significant; type: functional, organism-based; method in brief: as §3
Rattus norvegicus [16] = test: Tested for in vivo inhibition of galactitol accumulation in the lens of galactose-fed rats at the dose of 55 (mg/kg/day); NS=Not significant; type: functional, organism-based; settings: Lens of camera-type eye
Rattus norvegicus [17] = test: Tested for in vivo inhibition of galactitol accumulation in the sciatic nerve of galactose-fed rats at the dose of 24.9 (mg/kg/day); NS=Not significant; type: functional, organism-based; method in brief: as §1
Rattus norvegicus [18] = test: Tested for in vivo inhibition of galactitol accumulation in the lens of galactose-fed rats at the dose of 24.9 (mg/kg/day); NS=Not significant; type: functional, organism-based; settings: Lens of camera-type eye
Rattus norvegicus [19] = test: Tested for in vivo inhibition of galactitol accumulation in the sciatic nerve of galactose-fed rats at the dose of 25.1 (mg/kg/day); NS=Not significant; type: functional, organism-based; method in brief: as §1
Rattus norvegicus [20] = test: Tested for in vivo inhibition of galactitol accumulation in the lens of galactose-fed rats at the dose of 25.1 (mg/kg/day); NS=Not significant; type: functional, organism-based; settings: Lens of camera-type eye
Rattus norvegicus [21] = test: Tested for in vivo inhibition of galactitol accumulation in the sciatic nerve of galactose-fed rats at the dose of 24.9 (mg/kg/day); type: functional; method in brief: as §1
Rattus norvegicus [22] = test: Tested for in vivo inhibition of galactitol accumulation in the sciatic nerve of galactose-fed rats at the dose of 98 (mg/kg/day); NS=Not significant; type: functional, organism-based; method in brief: as §3
Rattus norvegicus [23] = test: Tested for in vivo inhibition of galactitol accumulation in the lens of galactose-fed rats at the dose of 98 (mg/kg/day); NS=Not significant; type: functional, organism-based; settings: Lens of camera-type eye; method in brief: as §2
Rattus norvegicus [24] = test: Tested for in vivo inhibition of galactitol accumulation in the sciatic nerve of galactose-fed rats at the dose of 25 (mg/kg/day); NS=Not significant; type: functional, organism-based; method in brief: as §1
Rattus norvegicus [25] = test: Tested for in vivo inhibition of galactitol accumulation in the lens of galactose-fed rats at the dose of 25 (mg/kg/day); NS=Not significant; type: functional, organism-based; settings: Lens of camera-type eye

Compound: CN1C(=O)CC2(C1=O)C(=O)N(C)C(=O)c1ccc(Cl)cc12 (stereo not drawn)
inhibition [1]: inactive | inhibition (Rattus norvegicus [2]): inactive

Compound: COC(=O)NC(=O)CC1C(=O)N(C)C(=O)c2ccc([N+](=O)[O-])cc21 (stereo not drawn)
inhibition [1]: 67% | inhibition (Rattus norvegicus [3]): inactive | inhibition (Rattus norvegicus [4]): inactive

Compound: CN1C(=O)c2ccccc2C(CC(=O)O)C1=O (stereo not drawn)
inhibition [1]: 70% | inhibition (Rattus norvegicus [7]): inactive | inhibition (Rattus norvegicus [8]): inactive

Compound: O=C1c2ccccc2C2(CC(=O)N(N=C3CCCC3)C2=O)C(=O)N1Cc1nc2cc(C(F)(F)F)ccc2s1 (stereo not drawn)
inhibition [1]: inactive | Inhibition (Rattus norvegicus [9]): 92% | Inhibition (Rattus norvegicus [10]): 28%

Compound: COC(=O)NC(=O)CC1C(=O)N(C)C(=O)c2cc(Cl)c(Cl)cc21 (stereo not drawn)
inhibition [1]: 90% | inhibition (Rattus norvegicus [3]): inactive | inhibition (Rattus norvegicus [4]): inactive

Compound: NN1C(=O)CC2(C1=O)C(=O)N(Cc1nc3cc(C(F)(F)F)ccc3s1)C(=O)c1ccc(F)cc12 (stereo not drawn)
inhibition [1]: inactive | Inhibition (Rattus norvegicus [9]): 97% | Inhibition (Rattus norvegicus [10]): 31%

Compound: O=C1CC2(N1)C(=O)N(Cc1ccc(Br)cc1F)C(=O)c1ccccc12 (stereo not drawn)
inhibition (Rattus norvegicus [15]): inactive | inhibition (Rattus norvegicus [16]): inactive

Compound: O=C1Cc2c(n(Cc3ccc(Br)cc3F)c(=O)c3ccccc23)O1
inhibition (Rattus norvegicus [17]): inactive | inhibition (Rattus norvegicus [18]): inactive | inhibition [13]: 32%

Compound: O=C1c2ccccc2C2(CC(=O)N(N=C3CCOCC3)C2=O)C(=O)N1Cc1nc2cc(C(F)(F)F)ccc2s1 (stereo not drawn)
inhibition [1]: inactive | Inhibition (Rattus norvegicus [9]): 94% | Inhibition (Rattus norvegicus [10]): 41%

Compound: COC(=O)NC(=O)CC1C(=O)N(C)C(=O)c2cc(OC)ccc21 (stereo not drawn)
inhibition [1]: 72% | inhibition (Rattus norvegicus [5]): inactive | inhibition (Rattus norvegicus [6]): inactive

Continued, in another order:

inhibition [1]: 43%
Compound: O=C(O)CC1C(=O)N(Cc2ccc(C(F)(F)F)cc2)C(=O)c2ccccc21 (stereo not drawn)

inhibition [1]: inactive
Compound: NC(=O)CC1C(=O)N(Cc2ccc(Br)cc2F)C(=O)c2ccccc21 (stereo not drawn)
inhibition (Rattus norvegicus [5]): inactive | inhibition (Rattus norvegicus [6]): inactive

inhibition [1]: inactive
Compound: CCCN1C(=O)CC2(C1=O)C(=O)N(Cc1ccc(Br)cc1F)C(=O)c1ccccc12 (stereo not drawn)
inhibition (Rattus norvegicus [2]): inactive

inhibition [13]: 30%
Compound: O=C(O)CC1C(=O)N(Cc2ccc(Br)cc2F)C(=O)c2cc(Cl)ccc21 (stereo not drawn)
inhibition (Rattus norvegicus [11]): inactive | inhibition (Rattus norvegicus [12]): inactive

inhibition [1]: inactive
Compound: CCCCN1C(=O)CC2(C1=O)C(=O)N(Cc1ccc(Br)cc1F)C(=O)c1ccccc12 (stereo not drawn)
inhibition (Rattus norvegicus [2]): inactive

inhibition [1]: inactive
Compound: CCCCN1C(=O)CC2(C1=O)C(=O)N(Cc1ccc(Br)cc1F)C(=O)c1ccc(F)cc12 (stereo not drawn)
inhibition (Rattus norvegicus [14]): inactive

inhibition [1]: 80%
Compound: CCNC(=O)CC1C(=O)N(Cc2ccc(Br)cc2F)C(=O)c2ccc(F)cc21 (stereo not drawn)
inhibition (Rattus norvegicus [19]): inactive | inhibition (Rattus norvegicus [20]): inactive

inhibition [13]: 80%
Compound: O=C(O)CC1C(=O)N(Cc2ccc(Br)cc2F)C(=O)c2ccc(F)cc21 (stereo not drawn)
inhibition (Rattus norvegicus [18]): inactive | Inhibition (Rattus norvegicus [21]): 47%

inhibition [13]: 58%
Compound: O=C(O)CC1C(=O)N(Cc2ccc(Cl)c(Cl)c2)C(=O)c2ccccc21 (stereo not drawn)
inhibition (Rattus norvegicus [22]): inactive | inhibition (Rattus norvegicus [23]): inactive

inhibition [1]: inactive
Compound: NC(=O)CC1C(=O)N(Cc2ccc(Br)cc2F)C(=O)c2cc(F)ccc21 (stereo not drawn)
inhibition (Rattus norvegicus [24]): inactive | inhibition (Rattus norvegicus [25]): inactive
